Source: PubChem
ARNT TACC3 PPI: disruptors of human ARNT/TACC3 interaction; inhibition, % at 9.99 µM; Q9Y6A5; actives 0.66% (n = 390,000); AlphaScreen His-ARNT PAS-B/GST-TACC3 binding, luminescence; TACC3 fragment carries E629A point mutation;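 active = mean inhibition of replicates at least 50% and at least half of replicates each reaching 50%; inconclusive = half or more replicates reach 50% but mean below 50%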;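 note: 0% = complete ARNT plus TACC3 wells and 100% = ARNT alone without TACC3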
MLL AF4-AF9 inh: blocks AF4 peptide binding to human AF9 | P42568 | AlphaScreen, biotin-AF4 peptide binding to FLAG-AF9 | inhibition, % at 10 µM | actives 0.47% (n = 350,000);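 active = every replicate reaching a set inhibition limit, whatever the replicate mean, cut at about 25% in these data; inconclusive = mean inhibition reaches that limit but some replicates miss it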;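 note: 0% = plate neutral control median and 100% = total signal loss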
ERp5 block: inhibitors of human ERp5. ERp5 insulin aggregation, absorbance 650 nm, 90 min. actives 0.05% (n = 350,000). Q15084. inhibition, % at 9.99 µM. AID 651711;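 active = mean replicate inhibition above about 25%, with every replicate also reaching it, limit read from the data, passing the limit was not always enough; inconclusive = only one of those two criteria met; inactive = neither criterion met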
PDI inh: blocks human protein disulfide isomerase activity; inhibition, % at 10 µM; AID 588391; PDI insulin aggregation turbidity, A650, 90 min; actives 0.052% (n = 350,000);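 active = mean inhibition across replicates of 30% or more, whatever share of single replicates reach that level; inconclusive = mean inhibition below 30% while every single replicate reaches 30%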
Target sequence (P07237 whole entry, looked up): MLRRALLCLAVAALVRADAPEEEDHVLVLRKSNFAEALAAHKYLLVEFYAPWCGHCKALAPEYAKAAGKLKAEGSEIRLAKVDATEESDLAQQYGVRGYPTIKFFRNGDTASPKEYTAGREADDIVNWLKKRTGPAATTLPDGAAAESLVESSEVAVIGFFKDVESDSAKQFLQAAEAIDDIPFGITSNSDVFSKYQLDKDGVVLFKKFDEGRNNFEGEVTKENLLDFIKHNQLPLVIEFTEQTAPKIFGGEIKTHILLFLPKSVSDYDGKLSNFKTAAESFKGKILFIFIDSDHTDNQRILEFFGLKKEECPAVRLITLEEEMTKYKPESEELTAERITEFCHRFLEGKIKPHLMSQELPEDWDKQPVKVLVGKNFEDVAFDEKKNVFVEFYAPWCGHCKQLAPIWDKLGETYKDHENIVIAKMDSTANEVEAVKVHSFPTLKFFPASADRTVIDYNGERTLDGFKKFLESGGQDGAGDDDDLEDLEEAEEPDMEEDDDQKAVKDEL
FN deposition inh: fibronectin deposition inhibition. inhibition, % at 12.6 µM. AH1F fibroblasts, Alexa488-fibronectin deposition fluorescence, overnight. actives 0.086% (n = 350,000);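 active = mean inhibition across replicates of 30% or more, regardless of how many single replicates reach that level; inconclusive = mean under 30% yet at least half of replicates reach 30%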;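 note: positive control wells lacked labelled fibronectin entirely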
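Schedule: 1 h cell adhesion before compound, then overnight fibronectin incubation; test system: AH1F fibroblast monolayer depositing Alexa488-labelled fibronectin into matrix; quantity: 10000 AH1F cells per well; probe or stimulus: fluorescent fibronectin at 24 nM final; signal: fluorescence, ex 485 nm, em 525 nm; evaluation: percent inhibition as loss of matrix-bound fibronectin fluorescence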
FGF22 binding: FGF22 (human) thermal shift binding; activity (Tm shift, normalised), % at 9.99 µM; AID 651658; recombinant FGF22 thermal shift, SYPRO orange fluorescence; percent of sucrose octasulfate shift, DMSO zero; actives 1.5% (n = 340,000); Q9HCT0;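 active = mean Tm shift, scaled 0 neutral to 100 positive control, at about 1.3% or above, every replicate too, limit read from the data; inconclusive = no clear call, values can overlap the other calls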
ARNT Alpha ctr: interferes with AlphaScreen signal, flagging false ARNT-TACC3 hits; actives 50% (n = 1,200); shares compounds with ARNT TACC3 PPI; His-ARNT PASB-GST AlphaScreen artifact counter-screen, luminescence; AC50, µM (doses to about 68 µM), without a hit: top-dose activity change, negative = signal decrease;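 active = every separate test run was called active for a drop in luminescence, with AC50 within twice the top valid dose, actives reach about 71 µM in these data; inconclusive = the separate test runs disagree in their calls; inactive = all runs inactive, including signal change in the wrong direction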
Active calls of the source: *; u = inconclusive; x = no result shown; [ ] = dose if it differs, or a comment. Shown are actives, neighbours in structure and some others; about 2.1% of the full set was active somewhere.

SMILES | ARNT TACC3 PPI | MLL AF4-AF9 inh | ERp5 block | PDI inh | FN deposition inh | FGF22 binding | ARNT Alpha ctr
C[C@H]1CN([C@@H](C)CO)C(=O)c2cc(NS(=O)(=O)c3ccc(Cl)cc3)ccc2O[C@H]1CN(C)C | -10.7 | -5.7 | -3.7 | x | x | -0.1 | x
O=c1cc(CN2CCN(c3ccc(O)cc3)CC2)nc2scc(-c3ccccc3)n12 | -0.5 | 2.5 | 2.5 | -1.1 | x | 0.2 | x
c1ccc(-c2cccc(CNc3nc(-c4ccccn4)nnc3-c3ccccc3)c2)cc1 | x | x | x | x | x | x | 7.09µM*
O=C(O)C1Nc2c(O)cc(Cl)c([N+](=O)[O-])c2C2C=CCC12 (stereo not given) | 57.6* | 17.6 | 11.3 | 19.9 | 0.7 | 2.7* | 31.5µM*
COCC(=O)N1CCC2(CC1)CN(Cc1ccccn1)[C@@H](CO)c1[nH]c3cc(OC)ccc3c12 | x | -1.1 | x | x | x | -0.1 | x
C[C@@H]1CCCCO[C@H](CN(C)C)[C@H](C)CN([C@H](C)CO)C(=O)c2cc(NS(=O)(=O)c3ccccc3)ccc2O1 | x | -1.7 | x | x | -16.5 | x | x
Cc1ccccc1S(=O)(=O)N1C[C@@H](O)COC[C@H]2O[C@@H](CC(=O)NCc3ccccc3Cl)CC[C@@H]21 | 0.2 | 1.7 | 1.6 | x | -2.6 | -0.2 | x
O=C(CSc1n[nH]c(-c2ccccn2)n1)Nc1ccc(F)cc1 | 69.8* | 1.4 | -1.9 | 11.3 | 0.8 | 0.0 | 10.6µM*
CO[C@H]1CN(C)C(=O)c2ccc(NC(=O)Nc3ccccc3)cc2OC[C@H](C)N(C(C)=O)C[C@@H]1C | x | -2.0 | -3.7 | x | x | 0.3 | x
CCCNC(=O)C[C@@H]1CC[C@@H]2[C@H](COC[C@H](O)CN2Cc2ccc(Cl)c(Cl)c2)O1 | -2.6 | 0.6 | 2.0 | x | -7.8 | 0.0 | x
CCCc1cc(=O)n2[nH]c(C)nc2n1 | -29.0 | x | x | 4.0 | -4.8 | x | x
CO[C@H]1CN(C)C(=O)c2ccc(NC(=O)c3ccno3)cc2OC[C@H](C)NC[C@@H]1C | 3.2 | -4.5 | -2.8 | x | -4.5 | -0.3 | x
Cc1ccc(Cn2cccc(NS(C)(=O)=O)c2=O)cc1 | 63.9* | 3.1 | 3.0 | 3.8 | -3.1 | 1.0 | -4.9%
Cc1ccc(CNC(=O)c2cc(-c3ccccc3)on2)cc1 | x | x | x | x | x | x | 2.1%[38 µM]
CN(Cc1ccccc1)N=Nc1nc[nH]c1C(N)=O | x | -6.5 | -9.4 | x | -14.7 | -0.2 | x
COc1ccc2c3c(n(C)c2c1)[C@@H](CO)N(CC1CC1)CC31CCN(C(=O)CN(C)C)CC1 | x | 22.3 | 18.0 | x | x | -0.3 | x
C[C@@H]1CN([C@H](C)CO)S(=O)(=O)c2ccc(C3=CCCC3)cc2O[C@H]1CN(C)Cc1ccccn1 | 17.3* | -10.2 | -1.4 | x | -2.8 | -0.1 | 50.5µM*
CC(Oc1cccc(Cl)c1)C(=O)Nc1nc(-c2ccccn2)cs1 (stereo not given) | 53.3* | -1.3 | 0.1 | 2.2 | 13.5 | 0.1 | -17.9%
O=C(C1CCCCC1)N1CC(=O)N2[C@H](CO)[C@@H](c3ccc(-c4cccnc4)cc3)[C@@H]2C1 | x | -0.5 | -8.2 | x | x | x | x
O=C(CCCSc1ccccc1)Nc1nc(-c2ccccn2)cs1 | 34.9 | x | x | -3.5 | x | x | x
CCC1CCCCN1S(=O)(=O)c1ccc(NC(=O)CSc2ncccc2C(=O)O)cc1 (stereo not given) | 44.4* | x | x | -7.3 | x | x | 13.7µM*
COc1cccc(C(=O)Oc2c(CN3CCOCC3)cc(Cl)c3cccnc23)c1 | 77.5* | x | x | 0.6 | 9.1 | x | 57.8µM*
C[C@H](CO)N1C[C@H](C)[C@H](CN(C)C(=O)Nc2ccccc2)Oc2ccc(NC(=O)CCCCCC(=O)Nc3ccccc3N)cc2CC1=O | 8.9 | -1.7 | 1.7 | x | x | -0.4 | x
CCCNC(=O)[C@@H]1[C@@H](CO)[C@@H]2Cn3c(ccc(-c4ccccc4F)c3=O)[C@H]1N2S(C)(=O)=O | -20.4 | 1.7 | -4.8 | x | x | -0.4 | x
CCOc1ccccc1C(=O)N/N=C/c1c[nH]c2ccccc12 | 2.7 | -1.0 | 2.6 | -1.0 | 15.4 | 0.2 | x
O=S(=O)(N[C@@H]1CC[C@@H](CCn2cc(C3(O)CCCC3)nn2)O[C@@H]1CO)c1ccc(F)cc1 | 0.2 | 0.2 | -3.2 | x | x | 0.1 | x
O=C(Nc1cccc(S(=O)(=O)N2CCCC2)c1)c1ccc2c(c1)OCO2 | 15.0 | -3.1 | 3.6 | -5.8 | -0.4 | 0.1 | x
